Results on 16 molecules are retold here after ChEMBL document CHEMBL4433205, “Dual Pharmacophores Explored via Structure-Activity Relationship (SAR) Matrix: Insights into Potent, Bifunctional Opioid Ligand Design” (J Med Chem, 2019).

Data set [1] is described as follows: Lipophilicity, log P of the compound. Format: physicochemical. Conditions: octanol/water.
Data set [2] deals with T1, Mu-type opioid receptor (Rattus norvegicus, UniProt P33535). Put plainly: Agonist activity at rat mu opioid receptor expressed in rat C6 cell membranes assessed as stimulation of [35S]GTPgammaS binding measured after 1 hr. Format: functional. The essentials:
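Membranes (10–20 μg protein/tube) from stably transfected cells incubated 1 h at 25°C in 50 mM Tris-HCl, 100 mM NaCl, 5 mM MgCl2, pH 7.4, with 0.1 nM [35S]-GTPγS, 30 μM GDP and varying test concentrations; filtration, scintillation counting.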
For orientation: Binding of GTPγS marks nucleotide exchange on a G protein.

The target in data set [3] is T2, Delta-type opioid receptor (Rattus norvegicus, UniProt P33533). Put plainly: Agonist activity at rat delta opioid receptor expressed in rat C6 cell membranes assessed as stimulation of [35S]GTPgammaS binding measured after 1 hr. Format: functional.
T2 sequence (P33533 whole entry): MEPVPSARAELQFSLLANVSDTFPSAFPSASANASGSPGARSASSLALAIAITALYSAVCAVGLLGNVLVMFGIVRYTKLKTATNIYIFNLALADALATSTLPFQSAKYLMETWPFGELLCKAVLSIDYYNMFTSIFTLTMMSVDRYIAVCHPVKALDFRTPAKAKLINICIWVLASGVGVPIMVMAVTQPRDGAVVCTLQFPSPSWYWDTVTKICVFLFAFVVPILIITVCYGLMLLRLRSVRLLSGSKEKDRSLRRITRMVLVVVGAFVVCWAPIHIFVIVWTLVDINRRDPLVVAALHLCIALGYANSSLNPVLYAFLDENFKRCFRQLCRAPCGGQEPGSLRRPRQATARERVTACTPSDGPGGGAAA
Data set [4] deals with Delta-type opioid receptor (Rattus norvegicus) (UniProt P33533). Kind of data set: Agonist activity at rat delta opioid receptor expressed in rat C6 cell membranes assessed as stimulation of [35S]GTPgammaS binding incubated for 1 hr relative to DPDPE. Format: functional.
Chain of Delta-type opioid receptor (Rattus norvegicus) (P33533 whole entry): as above
Data set [5] addresses T3, Kappa-type opioid receptor (Homo sapiens, UniProt P41145). Kind of data set: Displacement of [3H]diprenorphine from human kappa opioid receptor expressed in CHO cell membranes measured after 1 hr by liquid scintillation counting method. The essentials: (§1)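 Competition with 0.2 nM [3H]-diprenorphine on membranes (20 μg protein/tube) from stably transfected cells in 50 mM Tris-HCl pH 7.4, 1 h at room temperature with shaking; GF/C filtration, three washes, scintillation counting. Nonspecific binding defined with 10 μM naloxone.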
A general note: Loss of bound radioactivity is the signal in a displacement assay; it reports binding, not function.

For another data set, the system named is Mus musculus. Kind of data set: Antinociceptive activity in C57BL/6 mouse assessed as increase in latency to tail withdrawal up to 10 mg/kg, ip administered at 30 mins interval measured during compound dosing by warm water tail withdrawal assay relative to control. Format: functional. The essentials: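 Male C57BL/6 mice, 20–30 g, 8–16 weeks. Saline ip, baseline latency 30 min later; then cumulative ip doses 1, 3.2, 10 mg/kg in 5% DMSO/saline at 30 min intervals, latency read 30 min after each. Tail tip (2–3 cm) in 50°C water, 20 s cutoff; expressed as % MPE (MPE = 20 s).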

The species entered for a further data set is Rattus norvegicus. Kind of data set: Selectivity ratio of Ki for rat delta opioid receptor expressed in rat C6 cell membranes to Ki for rat mu opioid receptor expressed in rat C6 cell membranes. Format: cell-based. The essentials: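 Competition binding against 0.2 nM [3H]-diprenorphine, using C6 membranes expressing rat MOR or rat DOR (20 μg protein/tube). Run in 50 mM Tris-HCl pH 7.4, 1 h at room temperature with shaking, then filtration and scintillation counting. Nonspecific binding with 10 μM naloxone.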

The target in data set [6] is T1, Mu-type opioid receptor. Put plainly: Displacement of [3H]diprenorphine from rat mu opioid receptor expressed in rat C6 cell membranes measured after 1 hr by liquid scintillation counting method. The essentials:
as §1

The target of data set [7] is T3, Kappa-type opioid receptor. Put plainly: Agonist activity at human kappa opioid receptor expressed in CHO cell membranes assessed as stimulation of [35S]GTPgammaS binding measured after 1 hr. It is filed as functional.
The target in data set [8] is Mu-type opioid receptor (Rattus norvegicus) (UniProt P33535). Kind of data set: Agonist activity at rat mu opioid receptor expressed in rat C6 glioma cell membranes assessed as stimulation of [35S]GTPgammaS binding measured after 1 hr relative to DAMGO. Format: functional.
Chain of Mu-type opioid receptor (Rattus norvegicus) (P33535 whole entry): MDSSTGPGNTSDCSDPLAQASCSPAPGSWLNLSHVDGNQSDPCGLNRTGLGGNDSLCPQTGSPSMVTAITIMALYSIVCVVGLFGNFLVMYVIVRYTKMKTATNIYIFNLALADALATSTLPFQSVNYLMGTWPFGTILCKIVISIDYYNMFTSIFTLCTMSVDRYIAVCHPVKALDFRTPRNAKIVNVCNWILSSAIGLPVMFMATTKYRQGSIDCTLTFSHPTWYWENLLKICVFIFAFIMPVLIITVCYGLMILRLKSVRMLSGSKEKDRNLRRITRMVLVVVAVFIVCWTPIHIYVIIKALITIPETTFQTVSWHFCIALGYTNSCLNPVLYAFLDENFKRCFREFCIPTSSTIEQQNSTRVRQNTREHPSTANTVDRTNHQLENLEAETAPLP
The target of data set [9] is T3, Kappa-type opioid receptor. Put plainly: Agonist activity at human kappa opioid receptor expressed in CHO cell membranes assessed as stimulation of [35S]GTPgammaS binding to G protein incubated for 1 hr relative to U69,593. Format: functional.
For data set [10], the target named is T2, Delta-type opioid receptor. Put plainly: Displacement of [3H]diprenorphine from rat delta opioid receptor expressed in rat C6 cell membranes measured after 1 hr by liquid scintillation counting method.

The source made the active and inactive calls.

T3 sequence (P41145 whole entry): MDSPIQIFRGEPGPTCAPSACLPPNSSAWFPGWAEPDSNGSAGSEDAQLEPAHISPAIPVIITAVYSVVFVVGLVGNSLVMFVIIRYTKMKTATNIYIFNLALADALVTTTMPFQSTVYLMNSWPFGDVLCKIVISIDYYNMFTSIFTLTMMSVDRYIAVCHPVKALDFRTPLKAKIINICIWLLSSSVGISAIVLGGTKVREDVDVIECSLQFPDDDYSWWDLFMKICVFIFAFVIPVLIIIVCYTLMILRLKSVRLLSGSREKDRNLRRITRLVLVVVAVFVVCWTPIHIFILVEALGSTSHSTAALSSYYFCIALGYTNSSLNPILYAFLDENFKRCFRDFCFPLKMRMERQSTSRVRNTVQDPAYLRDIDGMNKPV
T1 sequence (P33535 whole entry): as the sequence (P33535 whole entry) above

On to `Cc1cc(O)cc(C)c1C[C@H](N)C(=O)N[C@@H]1CCNc2ccc(Cc3ccc4ccccc4c3)cc21`, for which, in data set [1], the lipophilicity (logP) (as a rule, a log measure of how a compound divides between an organic and an aqueous phase) stood at 4.9.

As for `Cc1cc(O)cc(C)c1C[C@H](N)C(=O)N[C@@H]1CCN(C(=O)C2CC2)c2ccc(Cc3ccccc3)cc21`, the logP in [1] worked out at 3.9.

Molecule `CC(=O)N1CC[C@@H](NC(=O)[C@@H](N)Cc2c(C)cc(O)cc2C)c2cc(Cc3ccc4ccccc4c3)ccc21` registered a logP in [1] of 4.5.

On to `Cc1cc(O)cc(C)c1C[C@H](N)C(=O)N[C@@H]1CCN(C(=O)C2CC2)c2ccc(Cc3ccc4ccccc4c3)cc21`, for which the figures for the EC50 (at Mu-type opioid receptor [2]; in data set [3] (read-out: EC50); in [7] (read-out: EC50)) were 0.42 nM, 1.9 nM and above 500 nM, respectively. For the same molecule, the figures for the Efficacy in data set [4], in [8] and in data set [9] were 32%, 85% and 38%, respectively. Further, the Ki – broadly, the dissociation constant of the complex between target and ligand, obtained from inhibition or displacement – in data set [5] came to 117 nM; on Mu-type opioid receptor [6], 0.05 nM; in data set [10], 0.37 nM. The MPE entry in the data set on Mus musculus is “inactive”. Further, the lipophilicity (logP) in data set [1] amounted to 5.1. In addition, the Ratio Ki in the data set filed under Rattus norvegicus is 7.

As to `Cc1cc(O)cc(C)c1C[C@H](N)C(=O)N[C@@H]1CCN(C(=O)c2ccccc2)c2ccc(Cc3ccccc3)cc21`, the logP in data set [1] was found to be 4.6.

For `CC(=O)N1CC[C@@H](NC(=O)[C@@H](N)Cc2c(C)cc(O)cc2C)c2cc(Cc3cc4ccccc4o3)ccc21`, the concentration for a half-maximal effect (EC50) (usually the concentration giving half of the maximal effect) was 1.9 nM on Mu-type opioid receptor [2], 1.6 nM in [3] (read-out: EC50) and above 500 nM in [7] (read-out: EC50). Further, the Efficacy in data set [4] turned out to be 30%; in data set [8], 86%; in [9] it was 33%. For the same molecule, the Ki in data set [5] turned out to be 58 nM; on Mu-type opioid receptor [6], 0.12 nM; in [10], 0.73 nM. Also, the MPE entry in the data set with Mus musculus was “inactive”. In addition, in [1], the lipophilicity (logP) was determined as 3.9. Further, the Ratio Ki in the data set listed under Rattus norvegicus was 6.

Turning to `Cc1cc(O)cc(C)c1C[C@H](N)C(=O)N[C@@H]1CCNc2ccc(Cc3cnc4ccccc4c3)cc21.O=C(O)C(F)(F)F`, the EC50 at Mu-type opioid receptor [2] is 2.2 nM; in [3] (c6) it was “Not Active”; in [7] (cho), “Not Active”. Also, the Efficacy entry in data set [4] and in data set [9] was “inactive” each time. Moreover, the Ki was determined as 16 nM in [5], 0.1 nM at Mu-type opioid receptor [6] and 1.5 nM in data set [10]. Moreover, the MPE result in the data set on Mus musculus was “inactive”. Moreover, in [1], the logP was 3.7. Further, the Ratio Ki in the data set filed under Rattus norvegicus was determined as 15. In addition, in data set [8], the Efficacy came out at 84%.

As for `Cc1cc(O)cc(C)c1C[C@H](N)C(=O)N[C@@H]1CCN(C(=O)C2CC2)c2ccc(Cc3cnc4ccccc4c3)cc21.O=C(O)C(F)(F)F`, the EC50 was 0.34 nM at Mu-type opioid receptor [2], 0.71 nM in data set [3] (read-out: EC50) and “Not Active” in data set [7] (cho). The Efficacy in [4] worked out at 84%; in [8] it was 47%. Moreover, the inhibition constant Ki in data set [5] worked out at 84 nM; at Mu-type opioid receptor [6] it was 0.05 nM; in [10], 0.08 nM. Besides, the MPE entry in the data set with Mus musculus was “inactive”. The log partition coefficient (logP) in data set [1] is 3.8. Also, in the data set listed under Rattus norvegicus, the Ratio Ki came out at 2. For the same molecule, in data set [9], the Efficacy entry is “inactive”.

Regarding `Cc1cc(O)cc(C)c1C[C@H](N)C(=O)N[C@@H]1CCN(C(=O)c2ccccc2)c2ccc(CN3CCc4ccccc4C3)cc21.O=C(O)C(F)(F)F`, the concentration for a half-maximal effect (EC50) on Mu-type opioid receptor [2] was 4.2 nM; in [3] (c6) it was “Not Active”; in [7] (cho), “Not Active”. The Efficacy entry in [4] and in data set [9] was “inactive” each time. Also, the results for the Ki (in [5]; at Mu-type opioid receptor [6]; in data set [10]) were 160 nM, 0.37 nM and 4 nM, respectively. The MPE entry with Mus musculus is “inactive”. The same molecule came in with a logP in data set [1] of 4.5. Moreover, in the data set listed under Rattus norvegicus, the Ratio Ki worked out at 11. In [8], the Efficacy was 93%.

For the molecule `Cc1cc(O)cc(C)c1C[C@H](N)C(=O)N[C@@H]1CCN(S(C)(=O)=O)c2ccc(Cc3cnc4ccccc4c3)cc21.O=C(O)C(F)(F)F`, the results for the EC50 (on Mu-type opioid receptor [2]; in [3] (c6); in data set [7] (cho)) were 0.26 nM, “Not Active” and “Not Active”, respectively. In addition, the Efficacy entry in [4] and in [9] was “inactive” each time. Also, the Ki in [5] was 7 nM; on Mu-type opioid receptor [6] it was 0.23 nM; in data set [10] it was 0.64 nM. Moreover, in the data set on Mus musculus, the MPE was found to be 50%. Besides, the logP in data set [1] was 3.1. In addition, in the data set filed under Rattus norvegicus, the Ratio Ki is 3. Further, the Efficacy in data set [8] came to 96%.

As to `Cc1cc(O)cc(C)c1C[C@H](N)C(=O)N[C@@H]1CCN(C(=O)C2CC2)c2ccc(Cc3cc4ccccc4o3)cc21.O=C(O)C(F)(F)F`, the EC50 was 0.9 nM at Mu-type opioid receptor [2], 3.7 nM in data set [3] (read-out: EC50) and “Not Active” in [7] (cho). Also, the Efficacy was 52% in data set [4] and 89% in [8]. The Ki was determined as 98 nM in [5], 0.05 nM on Mu-type opioid receptor [6] and 0.26 nM in data set [10]. Also, the MPE entry in the data set with Mus musculus was “inactive”. In data set [1], this molecule had a log partition coefficient (logP) of 4.5. For the same molecule, the Efficacy result in data set [9] is “inactive”.

As for `Cc1cc(O)cc(C)c1C[C@H](N)C(=O)N[C@@H]1CCNc2ccc(Cc3ccc4c(c3)OCCO4)cc21.O=C(O)C(F)(F)F`, the EC50 is 7.3 nM at Mu-type opioid receptor [2], “Not Active” in [3] (c6) and “Not Active” in [7] (cho). Moreover, the Efficacy result in data set [4] and in data set [9] was “inactive” throughout. In addition, in the data set with Mus musculus, the MPE entry was “inactive”. In data set [1], the logP came to 3.5. The Ratio Ki in the data set filed under Rattus norvegicus worked out at 16. Besides, in [8], the Efficacy amounted to 88%.

For the molecule `Cc1cc(O)cc(C)c1C[C@H](N)C(=O)N[C@@H]1CCN(C(=O)c2ccccc2)c2ccc(Cc3cnc4ccccc4c3)cc21.O=C(O)C(F)(F)F`, the EC50 at Mu-type opioid receptor [2] is 1 nM; in data set [3] (c6), “Not Active”; in data set [7] (cho), “Not Active”. Moreover, the Ki came to 100 nM in data set [5], 0.04 nM at Mu-type opioid receptor [6] and 0.74 nM in [10]. Also, the MPE in the data set on Mus musculus worked out at 100%. Moreover, the Efficacy in data set [8] came to 43%. Further, the Efficacy result in [9] was “inactive”.

Consider `Cc1cc(O)cc(C)c1C[C@H](N)C(=O)N[C@@H]1CCNc2ccc(Cc3cc4ccccc4o3)cc21.O=C(O)C(F)(F)F`, for which the 50% effective concentration (EC50) is 1.1 nM at Mu-type opioid receptor [2], “Not Active” in data set [3] (c6) and “Not Active” in [7] (cho). Also, the Efficacy entry in data set [4] and in data set [9] was “inactive” in each case. In addition, the Ki was 40 nM in data set [5] and 5 nM in data set [10]. Also, in the data set on Mus musculus, the MPE is on record as 50%. Also, in data set [1], the logP is 4.3. For the same molecule, the Ratio Ki in the data set filed under Rattus norvegicus stood at 44. In addition, in data set [8], the Efficacy came to 98%.

Take `Cc1cc(O)cc(C)c1C[C@H](N)C(=O)N[C@@H]1CCNc2ccc(CN3CCc4ccccc4C3)cc21.O=C(O)C(F)(F)F`: the half-maximal effective concentration (EC50) was 0.4 nM on Mu-type opioid receptor [2], “Not Active” in data set [3] (c6) and 90 nM in data set [7] (read-out: EC50). In [4], the Efficacy entry is “inactive”. Moreover, the Ki is 2.2 nM in [5], 0.03 nM on Mu-type opioid receptor [6] and 3.1 nM in data set [10]. Besides, the MPE entry with Mus musculus was “inactive”. This molecule also gave a logP in data set [1] of 3.7. The figures for the Efficacy in data set [8] and in data set [9] were 105% and 25%, respectively.

Molecule `CC(=O)N1CC[C@@H](NC(=O)[C@@H](N)Cc2c(C)cc(O)cc2C)c2cc(Cc3ccccc3)ccc21` yielded a logP in [1] of 3.4.
